HKDC1 inhibitor: HKDC1 hexokinase inhibitors, primary screen, biochemical, fluorescence, uHTS; recombinant HKDC1, G6PDH/diaphorase resazurin coupled fluorescence; inhibition, % at 20 µM; 340,000 compounds, 0.16% hits;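 active = inhibition above about 35% when tested at 20 µM, limit read from the data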;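 also: plate controls were DMSO wells with enzyme for no effect and DMSO wells lacking enzyme for full effect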
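test system = in-house recombinant HK5 (HKDC1) enzyme | amount = HKDC1 at 5 µg/mL | control set = DMSO-enzyme wells negative, buffer-substituted wells positive | compound = one dose of 20 µM, 1% DMSO | schedule = reaction time 90 min, room temperature, protected from light | technique = resorufin fluorescence at 613 nm | reagent = glucose with 1 mM ATP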
UBC9 SUMO inh: inhibitors of in vitro SUMOylation cascade, primary screen, biochemical, HTRF, uHTS | HTRF SUMOylation assay, SAE1/SAE2 + UBC9 | inhibition, % at 35 µM | 290,000 compounds, 0.36% hits | AID 2006, 2009; in the data active = inhibition above about 50%, passing the limit was not always enough; inconclusive = no clear call, values can overlap the other calls
Target sequence (P63279 whole entry, looked up): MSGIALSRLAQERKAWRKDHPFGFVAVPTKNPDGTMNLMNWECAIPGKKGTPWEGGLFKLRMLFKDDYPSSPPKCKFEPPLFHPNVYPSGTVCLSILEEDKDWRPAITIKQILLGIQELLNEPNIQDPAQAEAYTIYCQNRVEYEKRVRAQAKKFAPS
APOBEC3A inh: APOBEC3A ssDNA deaminase inhibitors, primary screen, selectivity assay for APOBEC3G inhibitor project, biochemical, FAM/TAMRA oligo cleavage fluorescence. DNA dC->dU-editing enzyme APOBEC-3A (Homo sapiens), P31941. recombinant A3A, FAM/TAMRA ssDNA deamination fluorescence. inhibition, % at 20 µM. 330,000 compounds, 0.41% hits. AID 493011, 2011;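 active = at least 40% inhibition at 20 µM here, with at most 30% in a related deaminase screen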;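 also: plate controls were A3A with DMSO for no effect and wells lacking A3A enzyme for full effect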
Target sequence (P31941 whole entry, looked up): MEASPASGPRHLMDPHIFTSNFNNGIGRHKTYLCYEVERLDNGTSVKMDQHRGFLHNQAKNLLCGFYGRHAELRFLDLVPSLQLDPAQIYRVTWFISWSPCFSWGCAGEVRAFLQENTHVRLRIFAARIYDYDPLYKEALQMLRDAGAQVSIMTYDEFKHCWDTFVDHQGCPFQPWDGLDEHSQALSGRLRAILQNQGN
PfM18AAP inh-1: PfM18AAP inhibitors, malaria aminopeptidase, primary screen, biochemical, QFRET, recombinant enzyme; M18 aspartyl aminopeptidase (Plasmodium falciparum 3D7); H-Glu-NHMec fluorogenic cleavage; inhibition, % at 7.35 µM; 290,000 compounds, 1.2% hits;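 active = inhibition above the campaign mean inhibition over all tested compounds plus 3 SD, cut at about 28% in these data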;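 also: 0% = plate median of test compound wells and 100% = 2 mM ZnCl2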
APOBEC3G inh: APOBEC3G DNA deaminase inhibitors, primary screen, biochemical, fluorescence, single-stranded DNA substrate, uHTS; DNA dC->dU-editing enzyme APOBEC-3G (Homo sapiens), Q9HC16; recombinant A3G, ssDNA deamination FAM/TAMRA fluorescence; AID 493012, 2011; 330,000 compounds, 0.28% hits; inhibition, % at 20 µM;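 active = inhibition of at least 40% at 20 µM, with no more than 30% in the related APOBEC3A deaminase screen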;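 also: plate controls were DMSO wells with A3G for no effect and wells lacking A3G enzyme for full effect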
Target sequence (Q9HC16 whole entry, looked up): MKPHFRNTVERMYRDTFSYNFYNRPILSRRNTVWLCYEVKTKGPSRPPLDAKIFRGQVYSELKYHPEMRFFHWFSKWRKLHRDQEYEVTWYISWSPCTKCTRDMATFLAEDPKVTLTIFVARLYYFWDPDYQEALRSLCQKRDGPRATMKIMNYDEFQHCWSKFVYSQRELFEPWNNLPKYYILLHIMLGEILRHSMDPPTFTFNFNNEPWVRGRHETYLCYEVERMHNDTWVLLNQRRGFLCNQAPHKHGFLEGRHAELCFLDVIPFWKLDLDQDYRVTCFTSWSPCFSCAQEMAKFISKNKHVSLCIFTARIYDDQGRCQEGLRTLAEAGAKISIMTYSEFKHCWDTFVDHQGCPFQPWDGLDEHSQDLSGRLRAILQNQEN
PfGluPho inh: PfG6PD enzyme inhibitors, primary screen, biochemical, fluorescence intensity, uHTS | glucose-6-phosphate dehydrogenase-6-phosphogluconolactonase (Plasmodium falciparum 3D7) | PfGluPho enzyme, NADPH resazurin-diaphorase fluorescence | inhibition, % at 20 µM | 350,000 compounds, 0.78% hits | AID 504690, 2011;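 active = inhibition reaching at least a set limit at 20 µM in the primary screen, cut at about 59% in these data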;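 also: 0% = DMSO wells with substrate and 100% = DMSO wells lacking glucose-6-phosphate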
PfM18AAP inh-2: PfM18AAP inhibitors, malaria aminopeptidase, confirmation, biochemical, QFRET, recombinant enzyme, triplicate. shares compounds with PfM18AAP inh-1. H-Glu-NHMec fluorogenic cleavage. inhibition, % at 7.35 µM. 2,400 compounds, 28% hits. AID 2170, 2009;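 active = mean inhibition over replicate wells above the hit cutoff set for the earlier primary screen, cut at about 29% in these data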;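 also: 0% = median of test compound wells and 100% = 2 mM ZnCl2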
CTSL1 counter: cathepsin L1 inhibitors, retest, confirmation, counter-screen for PFM18AAP inhibitor project, biochemical, QFRET, triplicate | purified cathepsin L1, Z-Leu-Arg-MCA fluorescence | shares compounds with PfM18AAP inh-1 | inhibition, % at 5.96 µM | 2,400 tested, under 10 active;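 active = average inhibition across replicates above the hit cutoff set in the earlier primary screen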;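 also: 0% = median of test compound wells and 100% = Z-Phe-Ala-diazomethylketone 1 µM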
* marks the source's active call; other numbers are inactive results; ? = inconclusive; . = no result given. Only some compounds are listed: those with a hit (about 2.4% of all), similar ones and a draw of the others.

SMILES	HKDC1 inhibitor	UBC9 SUMO inh	APOBEC3A inh	PfM18AAP inh-1	APOBEC3G inh	PfGluPho inh	PfM18AAP inh-2	CTSL1 counter
O=C(Nc1nc(-c2ccco2)cs1)c1ccccc1	0.8	21.1	-0.9	-4.3	0.9	28.2	.	.
CN(C)c1ccc(/C=N/Nc2ccc(-n3ccnc3)nn2)cc1	-1.2	-22.5	-2.5	34.4*	4.4	30.8	-38.7	8.1
O=C(Nn1cnnc1)C(c1ccccc1)c1ccccc1	-8.2	24.9	-1.2	42.8*	-1.2	-3.4	20.5	-8.6
COc1cccc(C(=O)COC(=O)c2ccc(NC(C)=O)cc2)c1	-0.7	9.1	-0.5	2.1	-7.6	-3.4	.	.
CCOC(=O)CN1NC2(CCCC(C)C2)NC1=S (stereo not given)	-3.9	21.9	-7.7	42.9*	-13.8	20.4	-51.8	-0.8
O=C(C[n+]1ccc(-c2nnc3n2CCC3)cc1)c1ccc(Cl)c(Cl)c1	-13.8	3.4	-4.4	-0.4	-6.1	3.9	.	.
CCOc1ccccc1/C=c1\sc2ncnn2c1=O	5.3	18.7	-5.4	51.4*	-8.1	5.6	28.6*	-0.6
COc1ccc(OCc2nnc(SCC(=O)Nc3ccccc3C#N)o2)cc1	-1.7	11.8	-1.7	1.7	-10.5	2.1	.	.
Cc1ccc(C)c(NC(=O)Nn2cnnc2)c1	-2.2	-5.7	1.7	59.7*	1.3	-9.1	40.7*	-2.9
Oc1ccc(-c2csc(-c3ccccc3)n2)cc1O	3.7	-2.0	-4.0	55.2*	-2.2	1.4	59.7*	6.5
Cc1ccc(NC(=O)COC(=O)CCOc2ccccc2C)cc1	7.4	-18.1	-0.6	-12.2	-7.1	9.7	.	.
COCC(=O)Nc1ccc(S(=O)(=O)Nc2ccccn2)cc1	-11.5	-10.9	-3.0	-4.3	-6.6	5.0	.	.
CCOC(=O)c1c(-c2ccco2)csc1N	-2.9	-4.9	-2.2	21.2	-9.4	24.3	.	.
COc1ccc(/C(C)=N\Nc2nc(-c3ccccc3)cc(=O)[nH]2)cc1	-10.2	1.3	-8.3	40.4*	-8.4	-5.4	-30.5	5.5
O=C(Nn1cnnc1)C(Sc1ccccc1)c1ccccc1 (stereo not given)	4.6	-16.5	0.1	48.2*	-5.6	-4.5	34.1*	-2.5
O=C(NCC1CCCO1)NC1(C(F)(F)F)Oc2ccccc2O1 (stereo not given)	3.5	17.6	1.6	36.8*	-0.6	0.3	-16.2	0.7
C/C(=N\Nc1ccc2nncn2n1)c1ccc(Br)s1	0.2	40.9	-3.7	50.3*	-7.5	1.4	-29.2	3.0
CC(C)(C)NC(=O)NC(=O)CN1C(=O)NC(C)(c2ccccc2)C1=O (stereo not given)	2.7	6.6	-1.5	8.0	-5.5	-18.2	.	.
Cc1cccc(N2CCN(Cc3cc(=O)n4ccsc4n3)CC2)c1C	-0.5	-2.2	-1.3	3.1	-4.6	16.4	.	.
N/C(=N\OC(=O)c1ccccc1Br)c1ccc([N+](=O)[O-])cc1	-4.8	9.0	-2.2	6.7	-7.1	11.9	.	.
CCN1C(=NCc2ccccc2)N[C@@H](c2ccccc2)[C@H](C(=O)OC)[C@H]1C	1.6	-20.5	55.1	-0.6	31.7	-17.2	.	.
CC(=O)N1CCC(=NNc2ncc(C(F)(F)F)cc2Cl)CC1	-4.2	-2.3	0.5	33.4*	-3.8	12.6	-3.2	4.7
CC(=O)Nc1nn(CC(C)C)c2nc3ccc(C)cc3cc12	.	.	.	.	.	8.8	.	.
COc1ccc(C(CNC(=O)c2ccccc2C)N2CCCC2)cc1 (stereo not given)	-1.5	7.2	1.5	1.1	-0.9	13.6	.	.
CC(=O)N(c1ccc2oc(=O)sc2c1)S(=O)(=O)c1ccc(C(=O)O)cc1	-15.3	-19.9	2.9	46.0*	6.4	18.7	8.2	-3.2
SMILES	HKDC1 inhibitor	UBC9 SUMO inh	APOBEC3A inh	PfM18AAP inh-1	APOBEC3G inh	PfGluPho inh	PfM18AAP inh-2	CTSL1 counter
CCn1c(-c2cc(-c3ccccc3)sc2N)n[nH]c1=S	1.6	-3.3	-1.8	41.0*	11.1	33.7	8.3	3.6
CN1CCc2c(sc3nc(SCC(=O)NCc4ccco4)n(-c4ccccc4)c(=O)c23)C1	-1.7	8.0	6.1	39.4*	2.7	8.1	-2.8	-1.4
Nc1ccc(C(=O)Oc2ccc([N+](=O)[O-])cc2)c(O)c1	.	-8.8	-4.2	18.8	-7.2	.	-52.2	-2.6
Cc1ccc(C(=O)n2cnnc2N)cc1	-1.6	-10.1	-3.5	41.3*	-3.4	-2.2	47.4*	-2.9
O=C(NCCCO)C12CC3CC(CC(C3)C1)C2	-2.8	.	-3.3	-8.7	-9.7	-1.6	.	.
CC(=O)Nc1ccc(S(=O)(=O)Nn2cnnc2)cc1	-3.4	8.6	3.4	36.7*	-2.4	-13.5	36.1*	5.5
COc1ccc(Nc2cc(NCCCO)c([N+](=O)[O-])c3nonc23)cc1	10.5	2.2	-1.5	-2.5	32.5	-1.0	.	.
COc1c(Cl)cc(C(=O)NN)cc1Cl	-6.6	3.8	7.2	2.7	1.4	-7.2	.	.
COC(=O)C1=C(C)N(Cc2ccc3c(c2)OCO3)C(=O)C1	6.5	8.6	-1.8	33.9*	-5.1	-11.6	-54.8	2.1
CC12CC(NC(=O)N1c1cccc(C(=O)Nc3ncn[nH]3)c1)c1ccccc1O2 (stereo not given)	2.7	30.4	-1.5	42.8*	-0.8	-0.4	50.4*	-6.8
CC(=O)N1CC[n+]2c(-c3ccc(Cl)cc3)csc21	-4.6	10.1	-2.4	38.8*	3.3	56.9	4.8	-10.4
Cc1cccc(NC(=O)CC2Nc3cccc4cccc(c34)NC2=O)c1 (stereo not given)	8.1	89.0	3.1	3.5	-3.3	32.3	.	.
CC1(C(=O)CSc2nc3ccccc3[nH]2)CCC(=O)O1 (stereo not given)	-5.2	-7.4	-0.8	-0.7	-6.2	-8.2	.	.
NNc1ccc2c(C(F)(F)F)cc(C(F)(F)F)nc2n1	-8.2	3.1	-1.5	45.5*	-4.1	11.8	24.1	-3.8
Oc1ccccc1-c1n[nH]c(=S)n1Cc1ccccc1	-8.6	1.9	-4.8	8.6	21.5	30.2	.	.
COc1c2c(cc3oc(CO[C@@H]4O[C@H](CO)[C@@H](O)[C@H](O)[C@H]4O)cc(=O)c13)O[C@H](C(C)(C)O)C2	-5.3	.	-3.9	.	-11.4	-16.9	.	.
N#CCSc1nc2c(c(C3CC=CCC3)c1C#N)CCC2 (stereo not given)	0.9	-9.8	-1.4	-1.1	-9.2	-22.1	.	.
